Data set [1] has as its target T1, Arylacetamide deacetylase (Mus musculus, UniProt Q99PG0).
T1 sequence (Q99PG0 whole entry): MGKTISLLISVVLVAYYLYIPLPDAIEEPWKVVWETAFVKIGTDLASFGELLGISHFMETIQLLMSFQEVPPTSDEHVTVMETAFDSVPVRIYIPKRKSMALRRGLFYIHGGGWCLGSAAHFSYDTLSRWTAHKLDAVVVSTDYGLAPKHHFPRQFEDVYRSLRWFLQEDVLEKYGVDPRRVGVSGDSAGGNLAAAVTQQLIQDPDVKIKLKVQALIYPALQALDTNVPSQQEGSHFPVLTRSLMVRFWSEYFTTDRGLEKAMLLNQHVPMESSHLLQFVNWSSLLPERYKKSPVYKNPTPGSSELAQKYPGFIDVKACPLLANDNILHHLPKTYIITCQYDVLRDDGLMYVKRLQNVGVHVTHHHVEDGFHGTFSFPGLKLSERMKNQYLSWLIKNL
In words: Activity of AADAC in mouse lung microsome. Particulars: microsomes. Format: ADME. The method in brief: (§1)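 Hydrolase activity of tissue microsomes in 0.2 ml mixtures of 100 mM potassium phosphate (pH 7.4). Microsomal protein: 0.4 mg/ml for flutamide (0.025–0.75 mM) and phenacetin (0.05–4 mM); 0.5 mg/ml for rifampicin (0.005–1 mM). Products measured were FLU-1, p-phenetidine and 25-deacetylrifampicin, within linear ranges. Three independent experiments.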

A short description of data set [2]: Intrinsic clearance in mouse Liver microsome at 0.025 to 0.75 mM. Format: ADME. Particulars: liver microsomes, read-out: CLH. The method in brief:
(§2)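 Flutamide hydrolysis to FLU-1 in 100 mM potassium phosphate (pH 7.4) with 0.4 mg/ml microsomal protein. Flutamide was 0.025–0.75 mM, or 0.005–0.75 mM for human jejunum. Rodent microsomes were pooled from 3 male SD rats or 5 male C57BL/6J mice. CLint is Vmax/Km, or the initial slope when Km was high; for Hill fits, CLmax. Triplicate determinations.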
A general note: Microsomes from liver hold many membrane-bound enzymes, among them those of drug oxidation.

Data set [3] in a line: Intrinsic clearance in mouse jejunum microsome at 0.005 to 0.75 mM. Format: ADME. Particulars: jejunum microsomes.
Data set [4] in a line: Intrinsic clearance in mouse kidney microsome at 0.025 to 0.75 mM. Format: ADME. Particulars: kidney microsomes. The method in brief:
as §2

Data set [5] deals with T2, Arylacetamide deacetylase (Homo sapiens, UniProt P22760).
T2 sequence (P22760 whole entry): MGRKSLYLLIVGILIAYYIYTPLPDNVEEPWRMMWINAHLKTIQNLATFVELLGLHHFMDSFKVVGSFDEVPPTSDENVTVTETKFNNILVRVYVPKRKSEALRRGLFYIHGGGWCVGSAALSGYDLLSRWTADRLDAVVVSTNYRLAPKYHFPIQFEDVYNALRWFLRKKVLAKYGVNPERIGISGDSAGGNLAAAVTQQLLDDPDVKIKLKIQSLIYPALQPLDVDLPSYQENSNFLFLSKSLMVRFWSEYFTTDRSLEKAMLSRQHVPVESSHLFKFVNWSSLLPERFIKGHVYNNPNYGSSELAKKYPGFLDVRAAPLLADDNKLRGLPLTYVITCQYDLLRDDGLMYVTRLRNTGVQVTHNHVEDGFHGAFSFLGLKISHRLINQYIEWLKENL
In words: Activity of AADAC in human liver microsome. Particulars: microsomes. Format: ADME. An outline of the steps: as §1

Data set [6] concerns the target T2, Arylacetamide deacetylase. In words: Activity of AADAC in human jejunum microsome. Format: ADME. Particulars: microsomes. An outline of the steps: as §1
Data set [7] concerns the target T2, Arylacetamide deacetylase. The data set can be described thus: Activity of AADAC in human kidney microsome. Particulars: microsomes. Format: ADME. The method in brief: as §1
Data set [8] is described as follows: Intrinsic clearance in human Liver microsome at 0.025 to 0.75 mM. Format: ADME. Particulars: liver microsomes, read-out: CLH. An outline of the steps:
as §2

The nature of data set [9]: Intrinsic clearance in human jejunum microsome at 0.005 to 0.75 mM. Format: ADME. Particulars: jejunum microsomes. An outline of the steps:
as §2

Data set [10] can be described thus: Intrinsic clearance in human kidney microsome at 0.025 to 0.75 mM. Format: ADME. Particulars: kidney microsomes. The method in brief: as §2
The target in data set [11] is T2, Arylacetamide deacetylase. In words: Inhibition of AADAC in human jejunum microsome. An outline of the steps:
(§3)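 Flutamide hydrolysis to FLU-1 by pooled human jejunum (n = 10) or single-donor human renal microsomes at 0.4 mg/ml in 100 mM potassium phosphate (pH 7.4). Flutamide was 0.005–0.75 mM (jejunum) or 0.025–0.75 mM (kidney). Kinetics were fitted to the substrate inhibition equation, combined with Michaelis-Menten for jejunum. Triplicate determinations.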

The target in data set [12] is T2, Arylacetamide deacetylase. In words: Inhibition of AADAC in human kidney microsome. The method in brief:
as §3

The nature of data set [13]: Intrinsic clearance in rat Liver microsome at 0.025 to 0.75 mM. Format: ADME. Particulars: liver microsomes, read-out: CLH. The method in brief:
as §2

Data set [14] is described as follows: Intrinsic clearance in rat jejunum microsome at 0.005 to 0.75 mM. Format: ADME. Particulars: jejunum microsomes.
Data set [15] is described as follows: Intrinsic clearance in rat kidney microsome at 0.025 to 0.75 mM. Particulars: kidney microsomes. Format: ADME. An outline of the steps: as §2
Data set [16] is described as follows: Intrinsic clearance in rat lung microsome at 0.025 to 0.75 mM. Format: ADME. Particulars: lung microsomes. The method in brief:
as §2

pKi: −log10 of the molar value.

The term Vmax denotes the rate approached at saturating substrate. What is called pKi is the negative decadic logarithm of the Ki, by convention in mol/L. Read a high pKi as a small Ki. Regarding `CC(C)C(=O)Nc1ccc([N+](=O)[O-])c(C(F)(F)F)c1` [FLUTAMIDE], the Vmax in data set [1] is listed as 0 nmol/min/mg; in [5], 1.9 nmol/min/mg. In addition, the microsomal CLint at up to 750 µM in data set [2] is 1.2 µL/min/mg; in data set [3], 0.2 µL/min/mg; in data set [4], 0.6 µL/min/mg; in data set [8] it was 1.8 µL/min/mg; in data set [9], 12.9 µL/min/mg; in [10], 1.2 µL/min/mg. The microsomal CLint at up to 750 µM in data set [13] was determined as 1.4 µL/min/mg; in data set [14], 0.2 µL/min/mg; in [15] it was 0.2 µL/min/mg; in data set [16], 0.1 µL/min/mg. Besides, the S50 in [6] stood at 0.2 mM; in data set [7], 2.1 mM. The pKi in [11] was 4.85; in data set [12], 6.22.

Values taken from ChEMBL document CHEMBL3526129, “Species differences in tissue distribution and enzyme activities of arylacetamide deacetylase in human, rat, and mouse” (Drug Metab Dispos, 2012).
